Columns and labels:
Assay type in all cases: functional, cell-based
[1] = tested on: MGC-803; assay: Antiproliferative activity against human MGC803 cells after 48 hrs by MTT assay; details: MGC-803, 48 h
In short: (§1)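 Cells exposed to compounds for 48 h, then read by MTT. IC50 is the concentration giving 50% inhibition of tumour cell proliferation, taken from dose-response curves. Values are means±SD of three independent experiments. 5-FU was the reference drug.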

[2] = tested on: ECa-109 cell line; assay: Antiproliferative activity against human EC109 cells after 48 hrs by MTT assay; details: ECa-109, 48 h; in short: as §1
[3] = tested on: PC-3; assay: Antiproliferative activity against human PC3 cells after 48 hrs by MTT assay; details: PC-3, 48 h; in short: as §1
[4] = tested on: SK-N-SH; assay: Antiproliferative activity against human SK-N-SH cells after 48 hrs by MTT assay

| IC50 [1] | IC50 [3] | IC50 [4] | Structure (SMILES) | IC50 [2] |
| --- | --- | --- | --- | --- |
| > 100 µM | 57.8 µM | – | O=c1cc(OCCCn2cc(CSc3nnc(-c4ccccc4)c(-c4ccccc4)n3)nn2)c2ccccc2o1 | > 100 µM |
| – | – | 8.16 µM | O=C(/C=C/c1ccc(OCCCn2cc(CSC3=NCCS3)nn2)cc1)c1ccc(Br)cc1 | – |
| 34.8 µM | 22.6 µM | – | Cc1ccc(Cn2cc(CSc3nnc(-c4ccccc4)c(-c4ccccc4)n3)nn2)cc1 | 12.4 µM |
| 11.3 µM | 15.6 µM | – | c1ccc(Cn2cc(CSc3nnc(-c4ccccc4)c(-c4ccccc4)n3)nn2)cc1 | 11.1 µM |
| > 100 µM | > 100 µM | – | C#CCSc1nnc(-c2ccccc2)c(-c2ccccc2)n1 | > 100 µM |

— ChEMBL document CHEMBL4130370, “Discovery of 5,6-diaryl-1,2,4-triazines hybrids as potential apoptosis inducers” (Eur J Med Chem, 2017)
